# Measurements as given in PMC12400138 (Molecular and Clinical Oncology, 2025).
# Like-named read-outs stand apart in the source and are kept apart here.
# How the values were obtained:
# HK1 [1] = assay: MTS assay, HK1; type: cell-based, human; conditions: read-out: IC50 value
# How it was run: (§1)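 Cell lines were seeded per well in 96-well plates: C666-1 at 30,000, HK1 at 10,000, NP69SV40T at 15,000 and NP460hTert at 15,000. After 2 h at 37°C in 5% CO2, test compound was added at 0.8-200 nM (rocaglates) or 0.15-20 µM (second compound). Vehicle was 0.1% DMSO final, or NaH2PO4. MTS was added after 1-3 days for 1-4 h, reading A490 minus A630. IC50 was fitted from % signal versus vehicle.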
# NP69SV40T = assay: MTS assay, NP69SV40T; type: cell-based, human; conditions: read-out: IC50 value
# How it was run: as §1
# NP460hTert = assay: MTS assay, NP460hTert; type: cell-based, human; conditions: read-out: IC50 value
# How it was run: as §1
# HK1 [2] = assay: Flow cytometric analysis of cell cycle progression; type: cell-based, human
# How it was run: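 HK1 cells were seeded at 1.0x10^5 cells/0.5 ml/well in 12-well plates. After 2 h, test compound was added at 5 nM, 10 nM or 1 µM, alone or combined. Exposure lasted 2-3 days. Adherent and floating cells were pelleted and stained in hypotonic buffer (propidium iodide, RNase A, sodium citrate, Triton X) on ice, in the dark, for 10 min. ≥10,000 events were acquired by flow cytometry, and DNA-content histograms were modelled for cycle phases.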
# HK1 [3] = assay: FITC Annexin V/PI apoptosis assay; type: cell-based, human; conditions: 3 days post-treatment, 1 μM
# How it was run: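 HK1 cells were seeded at 1.0x10^5 cells/0.5 ml/well in 12-well plates. After ~2 h, test compound was added at 5 nM, 10 nM or 1 µM, alone or combined, for 3 days. Adherent and floating cells were stained with FITC-Annexin V and PI in binding buffer for 15 min in the dark. Samples were diluted, kept on ice and analysed by flow cytometry, acquiring 10,000 events per sample.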
# [4] = system: NPC cell lines or nasopharyngeal epithelial cells; assay: MTS assay, summary over cell lines; type: cell-based; conditions: Homo sapiens, read-out: IC50 values
# How it was run: as §1
# normal bone marrow cells = conditions: 1 µΜ, two days; cited from earlier work
# [5] = advanced hematologic malignancy patients; phase I dose-escalation; cited from earlier work
# C666-1 = assay: MTS assay, C666-1; type: cell-based, human
# How it was run: as §1
# [6] = toxicity studies mostly in murine models; cited from earlier work
# [7] = silvestrol 5 nM, episilvestrol 10 nM or combination with 1 µM CX-5461
smiles,measurement,setting,value
"Cc1cnc(CNC(=O)c2c(=O)c3ccc(N4CCCN(C)CC4)nc3n3c2sc2ccccc23)cn1 [CX-5461, reference compound]",IC50,"HK1 [1]; Homo sapiens, HK-1, 24 h",2 µM
same,IC50,"HK1 [1]; Homo sapiens, HK-1, 48 h",1 µM
same,IC50,"NP69SV40T; Homo sapiens, 24 h",6 µM
same,IC50,"NP69SV40T; Homo sapiens, 48 h",1 µM
same,IC50,"NP460hTert; Homo sapiens, 24 h",0.5 µM
same,IC50,"NP460hTert; Homo sapiens, 48 h",0.4 µM
same,cell cycle arrest,HK1 [2]; 1 µM,arrested cells at S-phase and G2/M
same,% apoptosis (percentage of total apoptosis),HK1 [3],< 20%
same,IC50,[4],0.4 to 6 µM
same,cell death,normal bone marrow cells,minimal cell death
same,tolerability,[5],well tolerated
"COC(=O)[C@H]1[C@@H](O)[C@@]2(O)c3c(OC)cc(O[C@@H]4O[C@@H]([C@@H](O)CO)CO[C@H]4OC)cc3O[C@@]2(c2ccc(OC)cc2)[C@@H]1c1ccccc1 [Episilvestrol, episilvestrol]",IC50,"C666-1; read-out: IC50 value, 1 day post-treatment",0.056 µM
same,IC50,"C666-1; read-out: IC50 value, 2 days post-treatment",0.018 µM
same,IC50,"C666-1; read-out: IC50 value, 3 days post-treatment",0.01 µM
same,IC50,"HK1 [1]; HK1, 1 day post-treatment",0.06 µM
same,IC50,"HK1 [1]; HK1, 2 days post-treatment",0.013 µM
same,IC50,"HK1 [1]; HK1, 3 days post-treatment",0.01 µM
same,IC50,"NP69SV40T; NP69SV40T, 1 day post-treatment",0.068 µM
same,IC50,"NP69SV40T; NP69SV40T, 2 days post-treatment",0.019 µM
same,IC50,"NP69SV40T; NP69SV40T, 3 days post-treatment",0.01 µM
same,IC50,"NP460hTert; NP460hTert, 1 day post-treatment",0.014 µM
same,IC50,"NP460hTert; NP460hTert, 2 days post-treatment",0.02 µM
same,IC50,"NP460hTert; NP460hTert, 3 days post-treatment",0.01 µM
same,cell cycle arrest,HK1 [2]; [7],arrested cells at G0/G1
"COC(=O)[C@H]1[C@@H](O)[C@@]2(O)c3c(OC)cc(O[C@@H]4O[C@@H]([C@H](O)CO)CO[C@H]4OC)cc3O[C@@]2(c2ccc(OC)cc2)[C@@H]1c1ccccc1 [Silvestrol, silvestrol]",IC50,"HK1 [1]; Homo sapiens, HK-1, 24 h",0.132 µM
same,IC50,"HK1 [1]; Homo sapiens, HK-1, 48 h",0.007 µM
same,IC50,"NP69SV40T; Homo sapiens, 24 h",0.058 µM
same,IC50,"NP69SV40T; Homo sapiens, 48 h",0.008 µM
same,IC50,"NP460hTert; Homo sapiens, 24 h",0.009 µM
same,IC50,"NP460hTert; Homo sapiens, 48 h",0.009 µM
same,cell cycle arrest,HK1 [2]; [7],arrested cells at G0/G1
same,tolerability,[6],well tolerated
